Runt-SMMHC FRET: inhibitors of RUNX1 Runt–CBFb-SMMHC binding, primary screen, biochemical, FRET, Cerulean-Runt, Venus-CBFb-SMMHC, uHTS | Runt-related transcription factor 1 (Homo sapiens) + Core-binding factor subunit beta … | Cerulean-Runt/Venus-CBFb-SMMHC FRET ratio 530/480, 1 h | inhibition, % at 20 µM | hit rate 0.74% among 220,000 | AID 1434, 2008;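 active = mean inhibition across duplicate retests at 20 µM reaching about 50%, limit read from the data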;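 note: 0% = DMSO wells and 100% = wells with excess untagged CBFb-SMMHC; inhibitors lower the FRET ratio by blocking Runt binding to CBFb-SMMHC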
L929 necroptosis: inhibitors of zVAD-triggered necroptosis, primary screen, L929 cells; L929 zVAD necroptosis rescue, ATP luminescence, 24 h; with zVAD 60 µM; viability rescue, % at 10 µM; hit rate 0.38% among 220,000;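 active = activation, scaled between plate controls, above about 75%, limit read from the data; inactive = activation under that limit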;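 note: 0% = zVAD with DMSO and 100% = DMSO alone without zVAD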
TNF death inh: inhibitors of TNF-alpha triggered necroptosis, primary screen, cell-based, Jurkat FADD-/-, single concentration; Jurkat FADD-/- TNF necroptosis rescue, ATP luminescence, 24 h; 0 = TNF only, 100 = no-TNF cells; activation (protection from cell death), % at 10 µM; hit rate 0.068% among 220,000;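 active = activation, meaning protection from cell death, of at least 50% relative to plate controls; inactive = activation below 50%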;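 note: necroptosis triggered by 40 ng/mL TNF-alpha added together with compound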
Runt-CBFb FRET: inhibitors of RUNX1 Runt–CBFb binding, primary screen, biochemical, FRET, Cerulean-Runt, Venus-CBFb, uHTS | Runt-related transcription factor 1 (Homo sapiens) + Core-binding factor subunit beta … | hit rate 0.46% among 220,000 | inhibition, % at 20 µM | AID 1496, 2009 | Cerulean-Runt/Venus-CBFb FRET ratio 530/480, 1 h;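 active = inhibition over about 50% at 20 µM in the single-dose screen, limit read from the data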;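 note: 0% = DMSO wells and 100% = excess unlabeled CBFb competitor control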
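test system = Cerulean-tagged RUNX1 Runt domain (FRET donor) fusion protein | reagent = Venus-CBFb binding partner, 100 nM | incubation = protein complex preformed 1 h, compound exposure 1 h, room temperature, dark | detection = FRET fluorescence | read-out basis = loss of energy transfer signal | controls = 5 µM unlabeled CBFb as full-inhibition high control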
Hck-Nef inh: inhibitors of Nef-activated human Hck kinase, primary screen, biochemical, Z-Lyte FRET, 384-well, Hck-YEEI; hit rate 0.68% among 220,000; Tyrosine-protein kinase HCK (Homo sapiens), P08631; Recombinant Hck-YEEI plus Nef, Z-Lyte FRET kinase assay; inhibition, % at 20 µM;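 active = Hck-Nef kinase inhibition above about 50%, limit read from the data; inactive = inhibition below that limit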;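 note: 0% = DMSO with Hck plus Nef and 100% = Hck alone without Nef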
Target sequence (P08631 whole entry, looked up): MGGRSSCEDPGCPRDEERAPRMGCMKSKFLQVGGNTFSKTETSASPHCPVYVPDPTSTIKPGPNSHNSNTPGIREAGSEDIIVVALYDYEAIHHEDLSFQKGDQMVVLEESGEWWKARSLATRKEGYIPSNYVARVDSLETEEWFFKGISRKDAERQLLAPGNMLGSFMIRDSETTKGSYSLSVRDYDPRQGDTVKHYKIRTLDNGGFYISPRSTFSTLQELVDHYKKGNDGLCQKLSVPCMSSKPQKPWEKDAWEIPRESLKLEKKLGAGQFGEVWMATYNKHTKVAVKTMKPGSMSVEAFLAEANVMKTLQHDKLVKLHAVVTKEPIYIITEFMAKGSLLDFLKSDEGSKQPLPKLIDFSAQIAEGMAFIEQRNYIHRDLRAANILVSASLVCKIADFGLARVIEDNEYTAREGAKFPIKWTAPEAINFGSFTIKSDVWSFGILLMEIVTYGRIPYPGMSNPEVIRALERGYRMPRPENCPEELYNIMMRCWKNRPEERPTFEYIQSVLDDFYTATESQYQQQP
RanGTP-Impb inh: inhibitors of RanGTP-importin-beta interaction, primary screen, biochemical, FRET, CFP-Ran, YFP-importin-beta, homogeneous; inhibition, % (no concentration beside the values); Ran GTPase (GTP-bound) - importin-beta complex; AID 2216, 2009; hit rate 1.1% among 300,000; cell-free CFP-Ran/YFP-importin-beta FRET ratio;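 active = more than half of the replicate wells show a fall in the fluorescence ratio signal beyond about 16%, limit read from the data, passing the limit was not always enough; inconclusive = exactly half of the replicate wells pass the set limit; inactive = fewer than half of replicates pass the limit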;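 note: 0% = DMSO wells and 100% = Ran loaded with GDP instead of GTP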
* = called active by the depositor; ? = inconclusive; / = not tested or not shown. Sampled rows, rich in hits. Any-hit rate of the full collection: about 2.1%.

SMILES	Runt-SMMHC FRET	L929 necroptosis	TNF death inh	Runt-CBFb FRET	Hck-Nef inh	RanGTP-Impb inh
O=C(Nc1nc2ccccc2s1)c1ccc(OCC2CCCO2)cc1 (stereo unspecified)	-5	1	4	-1	7	1
Cc1ccc(NC(=O)c2nc[nH]c2C(=O)N[C@@H](C)C(=O)OC(C)(C)C)cc1	3	0	1	-5	26	2
Cc1ccc(N2C=Nc3ccc(C)c4nc(C)cc2c34)cc1	60*	0	-5	52*	2	99*
Cc1ccc(C)n1-c1nccc(-c2ccco2)n1	86*	0	-3	32	0	13
CC1(C)CC(=O)C2=C(C1)N(CCN1CCOCC1)C1=C(C(=O)CC(C)(C)C1)C2c1ccc(Cl)cc1	88*	0	-3	77*	50	127*
COc1ccc(-c2nc3ccc(C(=O)NCC(OC)OC)cc3nc2-c2ccc(OC)c(OC)c2)cc1OC	/	/	/	/	/	1
CCCCn1c(=NC(=O)c2cccnc2)c(C#N)cc2c(=O)n3cccc(C)c3nc21	58*	0	-6	124*	10	107*
O=C(Nc1ccc2c(c1)OCO2)c1n[nH]c(=O)c2ccccc12	-2	0	-1	0	38	2
Cc1ccc2nc(NCCCN3CCOCC3)c(C=NCCCN3CCOCC3)c(=O)n2c1	66*	0	-2	76*	3	39*
Cc1ccc(S(=O)(=O)NC(=O)c2ccc(Br)o2)cc1	-2	3	1	0	-2	6
COc1ccccc1CNS(=O)(=O)c1c(C(=O)N2CCCCC2)c(C)n(C)c1C	/	/	/	/	/	3
CCCc1c(C(=O)N/N=C/c2ccccc2C(F)(F)F)nnn1-c1nonc1N	/	/	/	/	/	4
COc1ccccc1C1c2[nH]c3ccccc3c2CCN1Cc1ccc(NC(C)=O)s1 (stereo unspecified)	0	-1	0	5	14	3
Cc1cc(/C=C2\SC(=S)N(Cc3ccco3)C2=O)c(C)n1-c1cccnc1	-163	0	-13	-32	-2	21*
O=C(Cc1cn2ccsc2n1)Nc1nc2c(s1)CN(Cc1ccccc1)CC2	77*	16	1	47	7	11
O=C(Cc1ccsc1)N1CCc2c([nH]c3ccccc23)C1c1ccccn1 (stereo unspecified)	2	-1	0	2	-17	29*
CCN1C(=O)c2cccc3c(S(=O)(=O)NCc4cccnc4)ccc1c23	57*	-1	-1	-23	1	23*
COc1cc(Br)cc(C2C3=C(CCCC3=O)N(c3ccc(F)cc3)C3=C2C(=O)CCC3)c1O	4	-1	-4	1	3	-1
Nc1c(C(=O)OCC2CCCO2)c2nc3ccccc3nc2n1C1CCCCC1 (stereo unspecified)	67*	6	1	24	2	0
CCN(CC)C(=O)C(=O)N/N=C/c1ccc(C(=O)O)cc1	0	2	1	3	4	2
COc1ccc(OCc2cc(C(=O)NCCN3CCCc4ccccc43)no2)c(Cl)c1	/	/	/	/	/	0
CCCCCCCCCCCCCCCC[n+]1ccc(/C=N/O)cc1	0	3	-15	-6	112*	/
c1ccc(N2N=C(c3cccs3)CC2c2ccco2)cc1 (stereo unspecified)	82*	0	-3	32	35	1
CC(C)Cn1c(SCC(=O)N2CC(=O)Nc3ccccc32)nc2ccccc21	0	0	1	0	-64	3
CCOC(=O)N1CCC(NC(=O)c2ccc3c(c2)N(Cc2ccc(C)cc2)CCS3)CC1	2	0	-2	-2	26	0

Bioassay records: PubChem, several laboratories
